In ChEMBL document CHEMBL3822443, “Looking for new antiplasmodial quinazolines: DMAP-catalyzed synthesis of 4-benzyloxy- and 4-aryloxy-2-trichloromethylquinazolines and their in vitro evaluation toward Plasmodium falciparum” (Eur J Med Chem, 2016):

Columns and labels:
[1] = Cytotoxicity against human HepG2 cells measured after 72 hrs by MTT assay; format: cell-based
How it was run: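 Cells seeded at 5.10³ per well in complete medium at 37 °C, humidified 6% CO₂, and left 24 h. Compound was added in DMSO (final under 0.5% v/v) over a range of concentrations for 72 h at 37 °C, in triplicate. Wells were checked under the microscope for precipitate. MTT (0.5 mg/mL in FCS-free medium) was added for 2 h, then A570 read with a 630 nm reference. Viability was taken as % of control, CC50 from dose–response, mean of three independent experiments.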

[2] = Selectivity index, ratio of CC50 for human HepG2 cells to IC50 for chloroquine/purimethamine/proguanil-resistant Plasmodium falciparum K1; format: functional
How it was run: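 SI = CC50/IC50 (K1). […] MTT at 0.5 mg/mL was added for 2 h, and absorbance read at 570 nm against 630 nm reference. Viability was taken as % of control, and CC50 is the mean of three independent experiments.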

[3] = Solubility of compound in RPMI1640 culture medium containing 25mM HEPES, 25 mM NaHCO3 and 10% A+ human serum; format: physicochemical
Plasmodium falciparum = assay: Antiplasmodial activity against chloroquine/purimethamine/proguanil-resistant Plasmodium falciparum K1 infected in human A+ erythrocytes assessed as reduction in parasitaemia measured after 72 hrs by SYBR Green I fluorescence-based assay; format: functional, organism-based; details: K1, 72 h

SMILES	CC50 at 72 h [1] [µM]	Ratio CC50/IC50 [2]	solubility [3]	IC50 (Plasmodium falciparum) [µM]
COc1cccc(Oc2nc(C(Cl)(Cl)Cl)nc3ccccc23)c1	0.5	0.3	soluble	
Clc1ccc(Oc2nc(C(Cl)(Cl)Cl)nc3ccccc23)c(Cl)c1	22.1	18.4	soluble	1.2
CC(=O)c1ccccc1Oc1nc(C(Cl)(Cl)Cl)nc2ccccc12	40	26.7	soluble	1.5
Cc1cc(Oc2nc(C(Cl)(Cl)Cl)nc3ccccc23)ccc1Cl	5.3	5.9	soluble	0.9
COc1ccc(COc2nc(C(Cl)(Cl)Cl)nc3ccccc23)cc1OC	118	30.6	soluble	3.9
ClC(Cl)(Cl)c1nc(Oc2c(Br)cc(Br)c3cccnc23)c2ccccc2n1	4.9	<0.5	soluble	> 10
Cc1ccc(COc2nc(C(Cl)(Cl)Cl)nc3ccccc23)cc1	50.9	12.7	soluble	4
ClC(Cl)(Cl)c1nc(Oc2cccc(Br)c2)c2ccccc2n1	36.7	16	soluble	2.3
ClC(Cl)(Cl)c1nc(OCc2cccc(OCc3ccccc3)c2)c2ccccc2n1	62.5	16.4	soluble	3.8
ClC(Cl)(Cl)c1nc(Oc2ccccc2Br)c2ccccc2n1	26.2	13.8	soluble	1.9
Clc1ccc(COc2nc(C(Cl)(Cl)Cl)nc3ccccc23)cc1	33.4	13.4	soluble	2.5
Cc1occc(=O)c1Oc1nc(C(Cl)(Cl)Cl)nc2ccccc12	62.7	<6.3	soluble	> 10
CC(=O)c1ccccc1Oc1nc(C)nc2ccccc12			soluble	> 15
N#Cc1ccc(Oc2nc(C(Cl)(Cl)Cl)nc3ccccc23)cc1	> 8	>5	Insoluble	1.6
FC(F)(F)c1ccc(COc2nc(C(Cl)(Cl)Cl)nc3ccccc23)cc1	27.8	9.9	soluble	2.8
O=[N+]([O-])c1ccc(COc2nc(C(Cl)(Cl)Cl)nc3ccccc23)cc1	34.9	19.4	soluble	1.8
COc1ccc(COc2nc(C(Cl)(Cl)Cl)nc3ccccc23)cc1	90.3	<9	soluble	> 10
O=c1cc(Oc2nc(C(Cl)(Cl)Cl)nc3ccccc23)c2ccccc2o1	59	<5.9	soluble	> 10
ClC(Cl)(Cl)c1nc(Oc2ccc3ccccc3n2)c2ccccc2n1	30.3	<3	soluble	> 10

SMILES	CC50 at 72 h [1] [µM]	Ratio CC50/IC50 [2]	solubility [3]	IC50 (Plasmodium falciparum) [µM]
CC(C)c1ccc(COc2nc(C(Cl)(Cl)Cl)nc3ccccc23)cc1	33.3	<3.3	soluble	> 10
O=Cc1ccccc1Oc1nc(C(Cl)(Cl)Cl)nc2ccccc12	75	7.5	soluble	10
CC(=O)c1cccc(Oc2nc(C(Cl)(Cl)Cl)nc3ccccc23)c1	1	0.6	soluble	1.7
O=[N+]([O-])c1cccc(COc2nc(C(Cl)(Cl)Cl)nc3ccccc23)c1	29.9	13.6	soluble	2.2
C#CC(Oc1nc(C(Cl)(Cl)Cl)nc2ccccc12)c1ccccc1 (configuration not stated)	24.6	10.2	soluble	2.4
Fc1c(F)c(F)c(Oc2nc(C(Cl)(Cl)Cl)nc3ccccc23)c(F)c1F	43.7	9.9	soluble	4.4
ClC(Cl)(Cl)c1nc(OCc2ccccc2)c2ccccc2n1	43.8	21.9	soluble	2
O=[N+]([O-])c1ccccc1COc1nc(C(Cl)(Cl)Cl)nc2ccccc12	> 10	>4.3	Insoluble	2.3
CC(=O)c1ccc(Oc2nc(C(Cl)(Cl)Cl)nc3ccccc23)cc1	49.5	21.5	soluble	2.3
O=[N+]([O-])c1ccc(/C=C/COc2nc(C(Cl)(Cl)Cl)nc3ccccc23)cc1	31.2	12	soluble	2.6
O=[N+]([O-])c1cc2c(cc1COc1nc(C(Cl)(Cl)Cl)nc3ccccc13)OCO2	28.7	9.3	soluble	3.1
ClC(Cl)(Cl)c1nc(Oc2ccc(Br)cc2)c2ccccc2n1	45	25	soluble	1.8
CC(Oc1nc(C(Cl)(Cl)Cl)nc2ccccc12)c1ccc(Cl)cc1 (configuration not stated)	25.1	7.2	soluble	3.5
N#CC(Oc1nc(C(Cl)(Cl)Cl)nc2ccccc12)c1ccccc1 (configuration not stated)	25.7	17.1	soluble	1.5
CC(Oc1nc(C(Cl)(Cl)Cl)nc2ccccc12)c1ccccc1 (configuration not stated)	39.9	12.1	soluble	3.3
CC(Oc1nc(C(Cl)(Cl)Cl)nc2ccccc12)c1ccc(Cl)cc1Cl (configuration not stated)	30.2	7.2	soluble	4.2
COc1cc(C=O)cc([N+](=O)[O-])c1Oc1nc(C(Cl)(Cl)Cl)nc2ccccc12	57	<5.7	soluble	> 10
C[C@H]1c2cccc(O)c2C(=O)C2=C(O)[C@]3(O)C(=O)C(C(N)=O)=C(O)[C@@H](N(C)C)[C@@H]3[C@@H](O)[C@@H]21.O [DOXYCYCLINE]		3.3		
